From ChEMBL document CHEMBL1212846, “Synthesis and in vivo evaluation of [11C]tariquidar, a positron emission tomography radiotracer based on a third-generation P-glycoprotein inhibitor” (Bioorg Med Chem, 2010)
Values belong to the compound of their own block, whether it stands above or below them. Activity calls are given as the source filed them. No cut-off for these calls is given here.

Tests used:
Brain [1] = assay: Drug uptake in rat brain at 15 mg/kg, iv after 60 mins post-radiotracer administration; type: ADME, organism-based; set-up: dose 15 mg/kg, route intravenous; conditions: in vivo, 1 h
Brain [2] = assay: Drug uptake in rat brain after 25 mins; type: ADME, tissue-based; conditions: in vivo
Method in brief: (§1)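 Naïve rats under isoflurane anaesthesia (1.5–2% maintenance), warmed to about 38 °C, with femoral artery and vein catheters. Baseline dynamic PET, whole-brain TACs expressed as SUV. Arterial blood sampled frequently and gamma-counted.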

Brain [3] = assay: Drug uptake in rat brain at 5 mg/kg, iv after 60 mins post-radiotracer administration; type: ADME, organism-based; set-up: dose 5 mg/kg, route intravenous; conditions: in vivo, 1 h
[4] = Inhibition of MRP
Brain [5] = assay: Biodistribution in mouse brain; type: ADME, organism-based; conditions: in vivo
Method in brief: (§2)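 Mice (wild-type, Mdr1a/b(−/−), Bcrp1(−/−), Mdr1a/b(−/−)Bcrp1(−/−); n = 3 per type) under isoflurane anaesthesia, warmed to about 38 °C. Whole-brain SUV taken at 25 min. Brain-to-blood ratio = individual brain SUV ÷ mean whole-blood SUV from separate groups, with blood drawn retro-orbitally at 25 min and gamma-counted.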

[6] = target: T1, Broad substrate specificity ATP-binding cassette transporter ABCG2 (Homo sapiens, UniProt Q9UNQ0); assay: Inhibition of BCRP
T1 sequence (Q9UNQ0 whole entry): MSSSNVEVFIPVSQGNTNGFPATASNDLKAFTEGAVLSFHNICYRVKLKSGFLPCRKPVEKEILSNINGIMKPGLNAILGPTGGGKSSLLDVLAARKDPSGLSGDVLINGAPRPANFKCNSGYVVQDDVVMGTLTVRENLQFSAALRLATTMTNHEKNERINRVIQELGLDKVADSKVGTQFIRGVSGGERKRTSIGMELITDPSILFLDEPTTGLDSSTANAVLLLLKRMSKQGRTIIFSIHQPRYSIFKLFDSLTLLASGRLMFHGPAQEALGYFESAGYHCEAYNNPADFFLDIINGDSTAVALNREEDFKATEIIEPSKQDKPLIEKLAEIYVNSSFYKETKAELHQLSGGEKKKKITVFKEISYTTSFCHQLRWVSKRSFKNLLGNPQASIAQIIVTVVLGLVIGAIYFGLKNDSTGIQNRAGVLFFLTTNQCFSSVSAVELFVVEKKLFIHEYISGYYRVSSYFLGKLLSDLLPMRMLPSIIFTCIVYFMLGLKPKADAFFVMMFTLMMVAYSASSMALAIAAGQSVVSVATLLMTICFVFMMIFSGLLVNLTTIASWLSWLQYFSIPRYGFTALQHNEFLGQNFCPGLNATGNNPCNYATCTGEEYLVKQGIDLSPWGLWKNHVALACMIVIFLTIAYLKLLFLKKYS

Brain [7] = assay: Drug uptake in rat brain after 0.5 to 1.3 mins; type: ADME, tissue-based; conditions: in vivo; method in brief: as §1
Brain [8] = assay: Decrease in binding in BCRP1 deficient FVB mouse brain; conditions: in vitro
[9] = Ratio of drug level from brain to blood in MDR1a/b and BCRP1 deficient FVB mouse; type: ADME, tissue-based; method in brief: as §2
Brain [10] = assay: Decrease in binding in MDR1a/b deficient FVB mouse brain; conditions: in vitro
[11] = Ratio of drug level from brain to blood in wild type FVB mouse; type: ADME, tissue-based; conditions: brain and blood
Method in brief: (§3)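 Single 60-min dynamic PET scan, whole brain outlined, SUV read at 25 min. Venous blood drawn retro-orbitally at 25 min in separate groups, gamma-counted and decay-corrected. Brain SUV of each animal divided by mean blood SUV of that group.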

[12] = Ratio of drug level from brain to blood in BCRP1 deficient FVB mouse; type: ADME, tissue-based; conditions: brain and blood; method in brief: as §3
[13] = Ratio of drug level from brain to blood in MDR1a/b deficient FVB mouse; type: ADME, tissue-based; conditions: brain and blood; method in brief: as §2
Brain [14] = assay: Decrease in binding in MDR1a/b and BCRP1 deficient FVB mouse brain; conditions: in vitro

- SUV (Brain [1]): 0.43
- SUV (Brain [2]): 0.19
- SUV (Brain [3]): 0.71
Structure (SMILES): COc1cc2c(cc1OC)CN(CCc1ccc(NC(=O)c3cccc4c(=O)c5cccc(OC)c5[nH]c34)cc1)CC2 [ELACRIDAR]

- inhibition [4]: Active
- Activity (Brain [5]): 24%
- inhibition (INH) [6]: Active
Structure (SMILES): COc1cc2c(cc1OC)CN(CCc1ccc(NC(=O)c3cc(OC)c(OC)cc3NC(=O)c3cnc4ccccc4c3)cc1)CC2 [TARIQUIDAR]

- SUV (Brain [7]): 0.71
- % decrease in binding (Brain [8]): 41%
- Kp [9]: 14.5
- % decrease in binding (Brain [10]): 49%
- Kp [11]: 1
- Kp [12]: 1.8
- Kp [13]: 3.4
- % decrease in binding (Brain [14]): 46%
Structure (SMILES): COc1cc2c(cc1OC)CN(CCc1ccc(NC(=O)c3cc(O[11CH3])c(OC)cc3NC(=O)c3cnc4ccccc4c3)cc1)CC2 [[11C]TARIQUIDAR]
